Assay results published in ChEMBL document CHEMBL4312006, “A novel chalcone derivative as Nrf2 activator attenuates learning and memory impairment in a scopolamine-induced mouse model” (Eur J Med Chem, 2020).
Activity calls are given as the source filed them. No cut-off for these calls is given here.

Tests used:
[1] = molecular target: T1, Nuclear factor erythroid 2-related factor 2 (Mus musculus) (UniProt Q60795); assay: Activation of NRF2 in mouse BV2 cells assessed as inhibition of H2O2-induced reduction in SOD activity incubated for 6 hrs followed by H2O2 stimulation and measured after 18 hrs by WST-1 based assay; assay type: cell-based
T1 sequence (whole entry): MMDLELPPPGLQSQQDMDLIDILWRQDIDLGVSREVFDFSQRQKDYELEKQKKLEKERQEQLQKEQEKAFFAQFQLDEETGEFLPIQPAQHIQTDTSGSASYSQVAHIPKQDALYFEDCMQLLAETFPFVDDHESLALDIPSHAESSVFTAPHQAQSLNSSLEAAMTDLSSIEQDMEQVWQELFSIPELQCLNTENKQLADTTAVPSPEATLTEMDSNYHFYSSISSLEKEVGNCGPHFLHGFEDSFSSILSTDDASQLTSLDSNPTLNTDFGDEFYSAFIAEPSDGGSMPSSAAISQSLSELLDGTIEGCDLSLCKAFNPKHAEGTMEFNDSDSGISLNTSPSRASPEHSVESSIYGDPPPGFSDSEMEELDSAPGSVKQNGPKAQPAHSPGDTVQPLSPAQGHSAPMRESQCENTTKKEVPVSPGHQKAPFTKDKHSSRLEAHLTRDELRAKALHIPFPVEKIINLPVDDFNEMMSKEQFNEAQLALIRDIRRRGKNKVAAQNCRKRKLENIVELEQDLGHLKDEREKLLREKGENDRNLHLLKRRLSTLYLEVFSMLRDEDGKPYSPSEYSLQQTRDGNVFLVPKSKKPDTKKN
How it was run: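 BV-2 cells (1.0×10^6) treated with compound for 24 h, or for 6 h followed by 400 μM H2O2 for 18 h. Cells washed, sonicated in ice-cold PBS and centrifuged; supernatant assayed by WST-1/superoxide inhibition. Activity derived from the IC50 of the inhibition curve and given as U/mg protein (1 U = 50% inhibition of WST-1 reduction).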

Mus musculus [2] = assay: Antioxidant activity in mouse assessed as inhibition of scopolamine-induced reduction in SOD activity at 30 mg/kg, po administered for 5 days and measured on day 5 by WST-1 based assay; assay type: functional, organism-based
How it was run: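 Male C57BL/6N mice (10 weeks) dosed 30 mg/kg/day compound in saline by oral gavage for 5 days, with scopolamine 2 mg/kg i.p. Hippocampus homogenised in sucrose buffer (pH 7.4) and centrifuged 40 min at 4 °C. SOD activity in the supernatant measured by WST-1 kit and given as U/mg protein. One-way ANOVA with Tukey's test.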

[3] = molecular target: T1, Nuclear factor erythroid 2-related factor 2 (Mus musculus); assay: Activation of NRF2 in mouse BV2 cells assessed as increase in nuclear NRF2 level at 10 uM incubated for 2 hrs by Western blot analysis; assay type: cell-based
How it was run: (§1)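 BV-2 cells washed in ice-cold PBS and lysed on ice for 40 min in RIPA buffer with protease inhibitors. Nuclear fractions prepared separately. 10 μg protein run on SDS-PAGE and blotted to PVDF. Membranes blocked in 5% skim milk/TBST and probed overnight at 4 °C for Nrf2, HO-1, GCLM or SOD1. HRP secondary with ECL detection. Band densities normalised to Lamin B1 or β-actin.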

BV-2 = assay: Inhibition of H2O2-stimulated ROS production in mouse BV2 cells preincubated for 24 hrs followed by H2O2 stimulation for 20 mins by DCFH-DA dye based assay; assay type: functional, cell-based
How it was run: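 BV-2 cells treated with a range of compound concentrations for 24 h at 37 °C. Loaded with 20 μM DCFH-DA for 40 min, then 200 μM H2O2 added for 20 min at 37 °C in the dark. DCF fluorescence read at ex 480 nm / em 530 nm. Compared with H2O2-treated control.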

[4] = Stability in rat plasma assessed as compound remaining after 30 mins; assay type: ADME, cell-free; settings: read-out: Stability
[5] = molecular target: T1, Nuclear factor erythroid 2-related factor 2 (Mus musculus); assay: Activation of NRF2 in mouse BV2 cells assessed as inhibition of LPS-stimulated iNOS expression preincubated for 3 hrs followed by LPS stimulation for 24 hrs by Western blot analysis; assay type: cell-based
How it was run: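 LPS-stimulated BV-2 cells pretreated with compound for 3 h. iNOS immunoblot (1:500) on 10 μg RIPA lysate protein, detected by ECL. Densities normalised to β-actin or Lamin B1 and compared with LPS-treated control.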

[6] = molecular target: T1, Nuclear factor erythroid 2-related factor 2 (Mus musculus); assay: Activation of NRF2 in mouse BV2 cells assessed as increase in GCLM protein expression at 10 uM incubated for 12 hrs by Western blot analysis; assay type: cell-based; how it was run: as §1
[7] = molecular target: T1, Nuclear factor erythroid 2-related factor 2 (Mus musculus); assay: Activation of NRF2 in mouse BV2 cells assessed as increase in HO1 mRNA level at 0.1 to 10 uM incubated for 8 hrs by qRT-PCR analysis; assay type: cell-based
How it was run: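 BV-2 microglia grown in RPMI 1640 with 10% FBS, 2.05 mM L-glutamine and penicillin-streptomycin at 37 °C, 5% CO2. Cells exposed to a range of compound concentrations for 8 h. Ho-1 or Gclm mRNA measured by qRT-PCR and expressed relative to untreated control. Means ± SEM, one-way ANOVA with Dunnett's test.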

CYP1A2 = molecular target: T2, CYP1A2 (Homo sapiens, UniProt P05177); assay: Inhibition of CYP1A2 (unknown origin) assessed as remaining activity relative to control; assay type: ADME
T2 sequence (P05177 whole entry): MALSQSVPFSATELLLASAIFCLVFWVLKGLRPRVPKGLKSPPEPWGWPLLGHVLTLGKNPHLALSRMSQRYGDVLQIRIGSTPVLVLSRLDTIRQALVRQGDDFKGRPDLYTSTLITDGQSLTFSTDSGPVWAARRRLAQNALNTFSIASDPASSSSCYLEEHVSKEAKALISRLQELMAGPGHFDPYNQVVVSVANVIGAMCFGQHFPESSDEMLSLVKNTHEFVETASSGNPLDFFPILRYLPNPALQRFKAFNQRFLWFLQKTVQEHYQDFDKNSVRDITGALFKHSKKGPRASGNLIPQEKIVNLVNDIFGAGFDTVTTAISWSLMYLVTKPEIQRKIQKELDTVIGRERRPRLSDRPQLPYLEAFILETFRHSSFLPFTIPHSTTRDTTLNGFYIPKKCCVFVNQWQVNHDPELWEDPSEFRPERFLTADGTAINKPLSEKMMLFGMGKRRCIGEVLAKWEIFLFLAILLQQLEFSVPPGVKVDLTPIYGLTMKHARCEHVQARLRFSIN

Mus musculus [8] = assay: Effect on mean number of arm entries in C57BL/6 mouse model of scopolamine-induced amnesia at 30 mg/kg, po administered for 5 days and measured on day 5 after 30 mins of scopolamine stimulation by Y-maze test; assay type: ADME, organism-based; settings: in vivo
How it was run: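 Male C57BL/6N mice given 30 mg/kg/day compound in saline by gavage for 5 days. Scopolamine 2 mg/kg in saline given i.p. 30 min before testing on the last day. Mice handled daily for 7 days beforehand. Free exploration of a three-arm Y-maze for 10 min, with entries scored manually (all four paws). Alternation = consecutive entries into three different arms.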

[9] = molecular target: T1, Nuclear factor erythroid 2-related factor 2 (Mus musculus); assay: Activation of NRF2 in mouse BV2 cells assessed as increase in HO1 protein expression at 3 uM incubated for 6 hrs by Western blot analysis; assay type: cell-based; how it was run: as §1

SMILES: CN1CCN(C(=O)COc2ccc(C(=O)/C=C/c3ccccc3C(F)(F)F)cc2)CC1.Cl
- Activity [1]: Active
- Activity (Mus musculus [2]): Active
- Activity [3]: Active
- inhibition (BV-2): Dose-dependent effect
- remaining at 0.5 h [4]: 99.3%
- Activity [5]: Dose-dependent effect
- fold change (FC) [6]: > 15
- Activity [7]: Active
- activity (CYP1A2): 98.5%
- activity (Mus musculus [8]): Non-Toxic
- Activity [9]: Active
